# From PubChem
# Hits are enriched below; roughly 2.7% of the tested compounds scored in any of these assays.
# OXTR potentiate – human OXTR potentiators, primary screen, fluorescence, CHO-OTR cells, Fluo-8 calcium. hit rate 0.061% among 320,000. activation, % at 3 µM. AID 2445, 2010. Fluo-8 calcium fluorescence, potentiator mode; 0% = oxytocin EC15, 100% = EC100;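 active means activation above that plate's cutoff, the mean activation of tested compounds plus 3 SD, cut at about 6.6% in these data, passing the limit was not always enough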;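 further: 100% uses oxytocin at 75 nM as the full agonist control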
# Target sequence (P30559 whole entry, looked up): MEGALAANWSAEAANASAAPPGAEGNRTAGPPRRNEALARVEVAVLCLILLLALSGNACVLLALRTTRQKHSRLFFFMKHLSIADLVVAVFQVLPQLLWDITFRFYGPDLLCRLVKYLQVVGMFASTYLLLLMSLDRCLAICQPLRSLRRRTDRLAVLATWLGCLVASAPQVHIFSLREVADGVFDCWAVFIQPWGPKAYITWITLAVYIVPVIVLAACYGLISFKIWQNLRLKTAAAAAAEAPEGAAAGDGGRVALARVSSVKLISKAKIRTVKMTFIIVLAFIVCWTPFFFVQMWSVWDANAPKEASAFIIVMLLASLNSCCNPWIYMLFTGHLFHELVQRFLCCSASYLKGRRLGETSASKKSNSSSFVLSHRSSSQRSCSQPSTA
#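 Assay system: CHO cell line stably expressing human OTR | Also added: Oxytocin at about EC15, sub-maximal agonist stimulus | Times: Compound 6 min at room temperature before oxytocin, 100 s read | Measured by: Fluo-8 intracellular calcium fluorescence, ex 470-495, em 515-575 nm | Controls: EC15 oxytocin alone as 0%, 75 nM oxytocin as 100%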
# OX1R antag-1 – OX1R (HCRTR1) antagonists, primary screen, fluorescence, CHO/OX1R cells, Fluo-8 calcium, orexin A | Fluo-8 calcium fluorescence | hit rate 0.43% among 330,000 | Orexin/Hypocretin receptor type 1 (Homo sapiens), O43613 | inhibition, % at 5 µM;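 active means inhibition above its plate's threshold, mean inhibition of all tested compounds on the plate plus 3 SD, cut at about 37% in these data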;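 further: 0% = orexin A challenge wells and 100% = SB-334867-A antagonist wells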
# OXTR agonist – human OXTR agonists, primary screen, fluorescence, CHO-OTR cells, Fluo-8 calcium. Fluo-8 calcium fluorescence; normalized: DMSO 0%, oxytocin 100%. activation, % at 3 µM. hit rate 0.32% among 320,000. AID 2435, 2010;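 active means activation above the mean of all tested compounds plus 3 SD, cutoff set per screening run, cut at about 20% in these data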;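 further: peak over basal fluorescence ratio from a 100 s FLIPR kinetic read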
# V1aR counter – agonists of human V1a receptor, primary screen, counter-screen for OXTR agonist project, fluorescence, CHO-V1R cells; hit rate 0.25% among 320,000; Fluo-8 calcium fluorescence, agonist mode; 0% DMSO, 100% 3 nM vasopressin; Vasopressin V1a receptor (Homo sapiens), P37288; AID 2797, 2010; activation, % at 3 µM;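 active means activation above the mean activation of all tested compounds plus 3 SD, per screening run, cut at about 20% in these data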;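 further: signal is peak over basal fluorescence ratio across a 100 second FLIPR read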
# OX1R antag-2 – antagonists of human orexin 1 receptor (OX1R) | Orexin/Hypocretin receptor type 1 (Homo sapiens), O43613 | inhibition, % at 6.6 µM | hit rate 1.8% among 330,000 | AID 485270, 2010 | OX1R-expressing cells, FRET antagonist read-out; in the data active means inhibition mostly above about 38%, no sharp cut-off; inactive means mostly below about 40%;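 further: 0% = agonist challenge alone and 100% = reference antagonist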
# CHO parental Ca – ATP-evoked calcium signal inhibitors, parental CHO, primary screen, counter-screen for OX1R antagonist project, cell-based, fluorescence, Fluo-8 calcium dye | hit rate 0.63% among 330,000 | inhibition, % at 5.6 µM | parental CHO-K1, ATP-induced calcium, Fluo-8 fluorescence | AID 463079, 2010;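 active means inhibition above that plate's mean sample inhibition plus 3 SD, cut at about 26% in these data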;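 further: 0% = ATP-challenged DMSO wells and 100% = DMSO wells without ATP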
#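 Material: Parental CHO cells | Reagent: ATP | Compound dosing: Single nominal dose of 5.6 µM per compound | Detection: Intracellular calcium via Fluo-8 no-wash fluorescent dye | Read-out: % inhibition of ATP-induced calcium mobilization | Benchmarks: Low control ATP plus DMSO, high control DMSO only | Replicates: Singlicate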
# * hit, by the source's call; · = no result shown.
SMILES,OXTR potentiate,OX1R antag-1,OXTR agonist,V1aR counter,OX1R antag-2,CHO parental Ca
CCOc1ccc(N2C(=O)CC(NCCc3ccncc3)C2=O)cc1 (centres undefined),-3.7,9.6,-0.8,0.1,11.2,-8.4
COCCSc1nnc(NC(=O)C2CC(=O)N(CCc3ccc(F)cc3)C2)s1 (centres undefined),-0.3,-14.3,0.6,0.5,16.9,7.0
O=C(N/N=C/c1ccc([N+](=O)[O-])o1)C(=O)Nc1ccc(C(=O)O)cc1,3.4,-7.1,0.5,0.9,59.9,-2.6
Cc1c(NC(=O)CN2C(=O)c3cccc4cccc2c34)c(=O)n(-c2ccccc2)n1C,-10.2,-12.9,-1.3,0.4,75.8*,-7.2
CCC(CC)C(=O)Nc1ccc(Sc2ccc([N+](=O)[O-])cc2)cc1,-12.3,59.6*,3.1,5.4,41.1*,24.7
Cc1cc(C)n(C(=O)/C(C#N)=N/Nc2cc(Cl)cc(Cl)c2)n1,-9.2,58.8*,4.6,7.1,59.5*,74.9*
CCOC(=O)c1nc(N)c(=O)n(-c2ccc(C)cc2)n1,-2.8,-11.6,-0.5,-0.2,28.6,-11.3
Cc1cc(SCC(=O)c2ccc(O)c(O)c2)nc2ccccc12,-2.6,3.2,-0.5,-0.6,55.2,0.8
Cc1ccc(S(=O)(=O)Nc2ccc(NC(=O)Nc3cccc(C(F)(F)F)c3)cc2)cc1,-10.4,-18.3,1.3,2.4,3.0,-8.5
Cc1cc(C)c2c(=O)cc(C(F)(F)F)oc2n1,-6.6,-7.8,0.8,0.1,-4.9,-5.3
Cc1cccc(NC(=O)CCS(=O)(=O)c2cccc3nsnc23)c1C,-12.8,-27.2,-0.6,0.6,63.3*,-23.9
Cc1ccc(OCCCN2CCOCC2)cc1,-5.6,12.2,0.5,-0.5,3.5,-3.3
Nc1cccc(C(=O)OCC(=O)Nc2cccc3c2C(=O)c2ccccc2C3=O)c1,-4.4,-7.6,-0.2,-0.5,16.8,-10.8
CC(C)c1ccc2[nH]c3c(c2c1)[C@@H]1CCN2C(=O)CCC[C@H](C3)[C@H]12,-17.3,-22.9,13.2,16.4,38.0,-24.1
CCOc1ccc(NC(=O)c2ccc(NS(=O)(=O)c3cccs3)cc2)cc1,-9.9,-4.6,2.8,4.3,11.1,6.5
O=C(NC(CCl)c1ccccc1)c1ccc(Cl)cc1 (centres undefined),-8.9,-15.0,3.1,0.6,5.9,-18.9
CCOC(=O)C1CCCN(S(=O)(=O)c2ccc(C)cc2)C1 (centres undefined),-15.9,-11.4,1.2,1.5,15.0,10.0
Oc1ccccc1/C=N/Nc1nn[nH]n1,3.4,-13.2,1.0,0.3,11.5,-14.5
C=CC[C@@H](CC(=O)OC(C)(C)C)C(=O)OC[C@@H]1CCCN1C(=O)[C@@H](CC=C)CC(=O)N(CCO)Cc1ccccc1,0.0,-40.6,-2.0,-0.8,16.2,-19.7
CCOC(=O)[C@@H]1[C@H]2COc3ccccc3[C@H]2N2C(=O)N(c3ccc(C(F)(F)F)cc3)C(=O)[C@]12C,-13.9,-16.0,6.0,3.6,6.5,46.0*
Cc1ccccc1C(=O)c1cccn1CC(=O)NC1CCCC(C)C1C (centres undefined),-7.7,28.3,-2.7,2.5,39.5*,4.1
O=C(O)CCNc1cc(N2CCN(C(=O)c3ccco3)CC2)c2noc3c2c1C(=O)c1ccccc1-3,0.1,-25.5,0.5,0.3,76.3*,-1.9
O=C(CSc1nc2ncc(Cl)cc2[nH]1)Nc1ccccc1-c1ccccc1,-5.2,20.6,0.2,5.0,34.6*,-19.2
COC(/C(=N/O)c1ccc(Cl)cc1)c1ccccc1 (centres undefined),-19.8,13.4,8.3,1.0,30.7,59.8*
C=CCn1c(SCC(=O)Nc2cccc(S(N)(=O)=O)c2)nc2sc(C)c(C)c2c1=O,-4.0,2.2,0.3,0.3,32.6*,9.7
SMILES,OXTR potentiate,OX1R antag-1,OXTR agonist,V1aR counter,OX1R antag-2,CHO parental Ca
O=C(CSc1nnc(-c2cccs2)n1-c1ccccc1)NCc1ccc2c(c1)OCO2,4.3,-7.1,-1.5,-0.9,62.0*,-15.8
CC1CCN(C(=O)CCC(=O)Nc2nnc(C(F)(F)F)s2)CC1,-0.6,-10.5,-0.2,1.1,14.7,-8.9
COc1ncnc2c1NC1=C(S2)C(=NCCC(=O)O)CC(C)(C)C1,-17.7,4.6,0.9,0.2,71.5*,-6.8
O=C(Nc1ccncc1)c1ccc2c(c1)C(=O)N(CC1CCCO1)C2=O (centres undefined),-8.4,-13.9,6.3,6.5,53.5*,-15.8
COC(=O)c1ccc(Cn2nc(-c3ccc(C)cc3)ccc2=O)cc1,-20.9,-34.9,7.6,5.8,4.5,-12.9
CC(Oc1ccc(Br)cc1)C(=O)Nc1nc(-c2ccccn2)cs1 (centres undefined),-2.1,9.3,-1.9,3.2,39.8,34.9*
CCOC(=O)c1c(C)n(-c2ccc(C)cc2)c2ccc(OCC(O)CNCCCO)cc12 (centres undefined),-0.1,-44.5,-0.3,-1.4,6.6,-15.2
COc1ccccc1CCNC(=O)C(=O)NCC1CCCN1S(=O)(=O)c1ccccc1 (centres undefined),-11.9,20.4,-2.9,-0.4,48.7*,-33.2
c1ccc(-c2nnc(SCc3nc4ccccc4[nH]3)n2Cc2ccco2)cc1,-2.6,-32.5,-0.4,2.2,29.7,-24.5
Cc1cc(NC(=O)CSc2nnc(-c3ccc([N+](=O)[O-])cc3)o2)no1,-0.7,-8.8,-0.6,0.0,59.0*,5.1
O=c1oc2ccccc2cc1-c1cn2cccnc2n1,-0.1,-11.0,0.5,0.3,66.3*,-3.7
COc1cc(/C=C2\SC(=S)N(C(C(=O)O)c3ccccc3)C2=O)ccc1O (centres undefined),-11.6,21.6,33.1*,49.0*,5.6,21.2
COCCOC(=O)c1[nH]c2c(c1C)C(=O)CC(c1ccccc1)C2 (centres undefined),-19.0,-5.8,8.3,8.7,26.9,42.0*
COc1cc2[nH]c(C(=O)NCc3ccccc3)cc2c(OC)c1OC,-1.0,-13.5,-1.8,-0.1,13.6,-15.4
COC(=O)c1c(NC(=O)c2nc3ccccc3s2)sc2c1CCN(C(C)=O)C2,-5.9,-15.6,0.2,0.2,22.3,-12.1
